From PubChem
An excerpt weighted towards active compounds, which were near 4.4% of everything screened.
HIF activator = HIF pathway transcriptional activation. AID 1910. activation, % at 7.5 µM (by protocol). hit rate 0.32% among 300,000. U2OS HRE-luciferase reporter, luminescence; normalized: DMSO 0%, desferrioxamine 100%;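 active = mean activation of at least 10% of the iron chelator positive control signal, with at least half of replicates also reaching 10%; inconclusive = mean and replicate majority disagree about reaching 10%; inactive = mean and most replicates under 10%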
HSF1 activator = increases HSF-1 driven luciferase reporter signal | NIH3T3-HGL HSF-1 luciferase reporter, MG132, 8 h; 100% = twice DMSO control signal | activation, % at 9 µM | hit rate 1.7% among 300,000 | AID 504408;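 active = mean replicate activation of at least 50% with a set share of replicates each reaching 50%; inconclusive = only one of those two conditions met; inactive = mean below 50% and too few replicates reaching it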;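 note: 0% = median of the neutral control wells and 100% = twice that signal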
T cruzi inh = blocks replication of Trypanosoma cruzi; hit rate 1.4% among 300,000; inhibition, % (no concentration beside the values); T. cruzi beta-gal in NIH3T3, luminescence, 90 h;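 active = mean inhibition across valid replicates above about 55%, limit read from the data; inconclusive = mean below that limit but half or more replicates reach it; inactive = mean below it, under half of replicates reach it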;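 note: signal also drops with host cell toxicity which is not excluded here; 0% = plate median of DMSO wells and 100% = zero luminescence signal; higher percent means less beta-gal luminescence so fewer parasites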
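Read-out: Parasite load inhibition, % | Test system: Mouse NIH/3T3 fibroblasts infected with β-gal-expressing T. cruzi Tulahuen C4 | Amount: 5,000 cells/well | Medium: DMEM, 2% fetal bovine serum | Signal: GalScreen β-gal luminescence, detergent lysis, 60 min | Timing: 3 h attach, ≥90 h co-culture | Also added: Tulahuen C4 trypomastigotes, 5000/well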
HSF1 inh = HSF1 inhibition | NIH3T3-HGL HSE-luciferase, MG132-induced, luminescence 8 h; hits give low values | activity change, negative = inhibition, % at 7.5 µM (by protocol) | hit rate 0.77% among 300,000 | AID 2098;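 active = more than half of replicate wells show activity change below -50%, luminescence cut by over half; inconclusive = some wells, but at most half, below -50%; inactive = no replicate well below -50%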;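 note: luciferase reports HSF-1 transcriptional activity via heat shock element; 0% = median of DMSO wells and -100% = zero luminescence signal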
Calb FLC = affects C. albicans growth with fluconazole; C. albicans CaCi-2 (fluconazole-resistant clinical isolate) + fluconazole, Alamar Blue growth, 48 h; growth inhibition, % (test concentration not listed); hit rate 0.57% among 300,000; AID 1979;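 active = growth inhibition above about 58% in most replicates, limit read from the data, passing the limit was not always enough; inconclusive = exactly half the replicates above a set limit; inactive = most replicates below a set limit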;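 note: all wells also contain fluconazole at 8 µg/ml as a sub-toxic cotreatment; 0% = median of DMSO wells and 100% = median of geldanamycin control wells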
Starred values were filed as active, the others as inactive; ? = inconclusive; nt = no result shown.

SMILES	HIF activator	HSF1 activator	T cruzi inh	HSF1 inh	Calb FLC
CC(C)NC(=O)NC(=O)CSc1nncs1	0	16	-6	-2	-8
COc1cc(/C=C2\CCc3c2nc2ccccc2c3C(=O)O)cc(OC)c1OC	1	22	-16	7	10
CC(C)(C)C(=O)/C=C/c1ccc(Oc2ccccc2)cc1	-2	-68	-3	-59*	-10
N#C/C(C(=O)Nc1ccc(Cl)cc1)=C(/S)Nc1ccccc1	1	6	79*	-1	23
CN(C)c1ccc(/C=N/NC(=O)c2ccc3c(c2)OCCO3)cc1	1	-58	-10	-55*	-2
CC(O)CNC12CC3CC(CC(C3)C1)C2 (stereo not given)	0	-2	-11	4	3
CC(CC(=O)N1CCN(C(=O)c2ccccc2)CC1)c1ccccc1 (stereo not given)	-3	-10	-2	-3	7
CC(=O)C1=C(C)N2CCN=C2S1	0	27	3	-8	1
Cc1c(C)c2ccc(OCC(=O)Nc3ccccn3)c(C)c2oc1=O	-6	-91	-4	-88*	3
Cc1cc(Cl)ccc1OCC(=O)Nc1ccncc1	-10	-69	-6	-59*	7
O=C(CSc1nncc2ccccc12)Nc1ccccc1	0	17	-1	5	0
O=C(N/N=C/c1coc2ccccc2c1=O)c1ccccc1Br	0	10	-8	-14	11
CS(=O)(=O)N(CC(=O)NCc1ccccc1)C1CCCCC1	0	-83	10	-77*	-3
CCOc1ccc(/C=N/NC(=O)C(C)N(c2ccc(OC)cc2)S(C)(=O)=O)cc1 (stereo not given)	0	64*	-1	25	0
CC(C)(C)NC(=O)CN(Cc1ccc2c(c1)OCO2)C(=O)CNS(=O)(=O)c1ccc(F)cc1	19*	12	1	5	-6
Cc1nnc(NC(=O)CSc2nc(CC(C)C)nc3c2c(=O)n(C)c(=O)n3C)s1	0	-24	18	-9	-34
Cc1cccc(NC(=O)c2ccc([N+](=O)[O-])s2)c1C	0	56*	66*	17	31
O=C(CCCCCCCCN1C(=O)c2ccccc2C1=O)N1CCOCC1	-1	11	-2	-6	4
CN(C)C(CNC(=O)CCC(=O)c1ccc(Br)cc1)c1ccccc1 (stereo not given)	-7	63*	4	26	1
COc1ccc(Cl)cc1NC(=O)CCS(=O)(=O)c1ccc(C)cc1	0	2	-4	3	8
Fc1ccc(CN2C3=NCCN3c3ccccc32)cc1	0	-4	-2	-2	2
O=C(c1cc2nc(-c3ccc(F)cc3)cc(C(F)(F)F)n2n1)N1CCCCC1c1cccnc1 (stereo not given)	0	4	95*	-15	22
O=C(Nc1cc(Br)ccc1O)c1cc(-c2ccccc2)on1	4	44	-6	9	18
CN1CCN(c2ccc(C(=O)c3ccccc3)cc2[N+](=O)[O-])CC1	1	-8	56*	-3	10
CCOCCN1CCN(C2c3ccccc3CSc3ccccc32)CC1 (stereo not given)	-1	-9	32	-5	0
SMILES	HIF activator	HSF1 activator	T cruzi inh	HSF1 inh	Calb FLC
CC(=O)n1cc([C@H]2C=C(C(=O)N3CCOCC3)O[C@@H](OCCCCO)C2)c2ccccc21	1	-13	-22	-6	2
CCN(C(=O)Cn1cc(C(=O)C(=O)N2CCOCC2)c2ccccc21)c1ccccc1	0	6	12	7	4
CC(=O)N(Cc1ccco1)c1nc(C(=O)Nc2ccc(Cl)cc2)c(C)s1	0	53*	15	15	14
Clc1ccc(SCCOCCN2CCOCC2)cc1	-1	3	57*	-5	-18
COc1cccc(CN(C)CC(=O)Nc2ccccc2C(=O)Nc2ccccc2)c1OC	0	9	9	0	?
CC(=O)c1ccc(NC(=O)CSc2nc(C3CC3)nc3ccccc23)cc1	-1	33	7	47	-3
CN1CCN(c2ccccc2NC(=O)c2ccc(-c3ccc(Br)cc3)o2)CC1	1	2	65*	-1	-3
Cc1ccc2sc(N(CCCN(C)C)C(=O)c3ccc(S(=O)(=O)N4CCCCCC4)cc3)nc2c1C	0	-5	57*	-2	-8
CNC(=O)C1=C(C)Nc2nc3ccccc3n2C1c1cccc(OC)c1 (stereo not given)	0	5	-9	2	-1
O=Cc1cc(N=Nc2ccccc2Cl)ccc1O	17*	-9	2	-1	86*
Cc1ccc(N2CCN(C(=O)c3nn(C)c4c3CS(=O)(=O)c3ccccc3-4)CC2C)cc1 (stereo not given)	1	10	-1	-3	9
Cc1cc(N2CCOCC2)ccc1/C=C\[N+](=O)[O-]	2	80*	13	75	-34
CC(C)NC(=O)c1cnc(N2CCN(c3ccccn3)CC2)c2ccccc12	0	37	18	7	0
COc1ccc2cc(C)c3nnc(SCC(=O)Nc4nc(-c5ccccc5)cs4)n3c2c1	0	-11	0	1	4
CC(C)COc1cccc(C(=O)NNC(=O)C2COc3ccccc3O2)c1 (stereo not given)	26*	-13	-4	-10	-10
CS(=O)(=O)c1ccc(C(=O)OCC(=O)NC(=O)C2CCCCC2)cc1[N+](=O)[O-]	0	70*	-6	42	-6
CCc1ccc(CN(C)Cc2nc(COc3ccccc3)no2)nc1	0	9	-6	2	7
O=C(NC(=S)N1CCN(c2ccc(F)cc2)CC1)C12CC3CC(CC(C3)C1)C2	0	2	31	-1	1
CCCn1c(=O)n(C)c(=O)c2c(SCC(=O)NC34CC5CC(CC(C5)C3)C4)nc(CC(C)C)nc21	0	5	69*	-1	-5
O=C(Nc1ccn(Cc2c(F)c(F)cc(F)c2F)n1)c1ccc(COc2ccc(Cl)cc2Cl)o1	-1	36	51	27	-18
Cc1nn(Cc2c(F)c(F)c(F)c(F)c2F)c(C)c1NC(=O)c1cccc(COc2ccccc2Cl)c1	1	3	33	8	-4
CCCCNC(=O)[C@@H]1CSC2c3ccc(OC)c(OC)c3C(=O)N21 (stereo not given in full)	-2	24	-10	-3	-7
Cc1cc(C)c2nc(N(CCCN(C)C)C(=O)c3ccc4c(c3)CCCC4)sc2c1	-22	8	58*	-5	10
CCC(c1nnnn1CCc1ccccc1)N(Cc1ccco1)Cc1cc2cccc(C)c2[nH]c1=O (stereo not given)	0	90*	44	68	9
